Source: the array DNA melting data of Ke et al. (doi:10.1101/2024.01.08.574731)

Key:
[1] = folding enthalpy; higher = less favourable; fluorescence melt of hairpins on a sequencing array, two-state fit; conditions: sodium 0.088 M
Procedure, shortened: (§1)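 Folding enthalpy and melting temperature were estimated with bootstrapped two-state fits and combined across four replicates by inverse-variance weighting, with fitted temperatures raised by 9.35 °C to match UV melts. The data were Cy3 fluorescence of library hairpins, with annealed Cy3 and quencher oligos, on a sequenced MiSeq flow cell in 50 mM Na-HEPES pH 8.0, 25 mM NaCl, imaged in 2.5 °C steps up to 60 °C and normalised to pre-quench Cy3 and control constructs.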

[2] = melting temperature; fluorescence melt of hairpins on a sequencing array, two-state fit, raised by 9.35 °C to match UV melts; conditions: sodium 0.088 M
Procedure, shortened: as §1

| Sequence | folding enthalpy [1] [kcal/mol] | Tm [2] [°C] |
| --- | --- | --- |
| GCTTCCGAAAGGAGAAGC ((((((....)))..))) | -25.6 | 45.7 |
| GCTTCCGAAAGGATCAGC ((((((....)))..))) | -21.7 | 34 |
| GCTTCCTCGAAAGAGAGC (((..(((....)))))) | -12.7 | 28.9 |
| GCTTCGCGAAAGCAAAGC ((((.((....)).)))) | -23.8 | 57.3 |
| GCTTCGCGAAAGCCACGC ((.(.((....)).).)) | -8.03 | 27.8 |
| GCTTCGCGAAAGCCTAGC (((..((....))..))) | -14.7 | 37.4 |
| GCTTCGCGAAAGCGAGC (((.(((....)))))) | -15.6 | 61.4 |
| GCTTCGCGAAAGCGCTGC ((..(((....)))..)) | -22.9 | 41.4 |
| GCTTCGCGAAAGCGGTGC ((..(((....)))..)) | -14.6 | 49.3 |
| GCTTCGCGAAAGCGTGGC ((..(((....)))..)) | -17.4 | 53.3 |
| GCTTCGCGAAAGCTAGGC ((.(.((....)).).)) | -17.3 | 35.2 |
| GCTTCGGGAAACCGGAGC (((.(((....))).))) | -41.5 | 56.5 |
| GCTTCTCGAAAGAGGAGC (((.(((....))).))) | -36.1 | 56.1 |
| GCTTCTCGAAAGAGTAGC (((.(((....))).))) | -31.1 | 47.9 |
| GCTTCTGGAAACAAAAGC ((((.((....)).)))) | -13.1 | 28.8 |
| GCTTCTTCGAAAGAAAGC (((..(((....)))))) | -16 | 30.3 |
| GCTTGAGGAAACTCGAGC (((.(((....))).))) | -41.5 | 51.5 |
| GCTTGATCGAAAGATAGC (((..(((....)))))) | -17.7 | 29.4 |
| GCTTGCCGAAAGGCCAGC (((.(((....))).))) | -27.9 | 54.1 |
| GCTTGCGAAAGCAAAGC ((((((....))).))) | -22.8 | 61.4 |
| GCTTGCGAAAGCAAGAGC ((((((....)))..))) | -12.3 | 56.3 |
| GCTTGCGAAAGCAGGAGC ((((((....)))..))) | -14.3 | 51.4 |
| GCTTGGCGAAAGCAAAGC ((((.((....)).)))) | -36.5 | 63.7 |

| Sequence | folding enthalpy [1] [kcal/mol] | Tm [2] [°C] |
| --- | --- | --- |
| GCTTGGCGAAAGCCACGC ((.((((....)))).)) | -19 | 58.5 |
| GCTTGGCGAAAGCGTAGC (((..((....))..))) | -16.2 | 39.6 |
| GCTTGGGCGAAAGCCAGC (((..(((....)))))) | -12.9 | 48.6 |
| GCTTGGGGAAACCTAAGC ((((.((....)).)))) | -32.1 | 47.8 |
| GCTTGTCGAAAGACGAGC (((.(((....))).))) | -36.9 | 61.3 |
| GCTTGTGCGAAAGCAAGC (((..(((....)))))) | -22.9 | 46.5 |
| GCTTGTGGAAACATAGGC ((.(.((....)).).)) | -14.7 | 32 |
| GCTTTACCGAAAGGTAGC (((..(((....)))))) | -13 | 37.7 |
| GCTTTACGAAAGTAGAGC (((.(((....))).))) | -38.9 | 49.4 |
| GCTTTCCGAAAGGATAGC (((.(((....))).))) | -35.9 | 51.5 |
| GCTTTCGAAAGAACAGC ((((((....))).))) | -23.7 | 36.8 |
| GCTTTCGGAAACAAAAGC (((((.(....).))))) | -23.9 | 35.5 |
| GCTTTGCGAAAGCACCGC ((..(((....)))..)) | -12.4 | 39.2 |
| GCTTTGCGAAAGCGCAGC (((..((....))..))) | -11.8 | 38.7 |
| GCTTTGCGAAAGCTACGC ((.(.((....)).).)) | -13.2 | 45.4 |
| GCTTTGGGAAACTGAAGC ((((..(....)..)))) | -31.6 | 35.2 |
| GCTTTTGGAAACAAAAGC (((((((....))))))) | -42.2 | 61.5 |
| GCTTTTGGAAACAGAAGC ((((.((....)).)))) | -25.1 | 41.4 |
| GGAAAAACGAAAGTTTCC (((..(((....)))))) | -14.9 | 35.6 |
| GGAAACGAAAGTTACTCC ((((((....)))..))) | -10.2 | 22.8 |
| GGAAACGAAAGTTCGTCC ((((((....)))..))) | -13 | 24.8 |
| GGAAACGAAAGTTGTCC ((((((....))).))) | -18.2 | 31.5 |
